Data set [1] deals with Hepatitis B virus. The data set can be described thus: Antiviral activity against HBV infected in HepG2(2.2.15) cells assessed as inhibition of viral DNA replication after 8 days by dot blot hybridization.
For data set [2], the system named is Hepatitis B virus. Nature of the data set: Antiviral activity against HBV infected in HepG2(2.2.15) cells assessed as inhibition of viral surface antigen secretion after 8 days by radio immunoassay. Format: functional, organism-based. The method, boiled down:
(§1)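 Confluent 2.2.15 cultures were dosed at several concentrations in RPMI 1640 with 2% FBS, with fresh medium and compound each day for 8 days and untreated cell controls. HBsAg and HBeAg secreted into the supernatant were quantified by radioimmunoassay kits.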

Data set [3] can be described thus: Cytotoxicity against human HepG2(2.2.15) cells after 9 days by neutral red dye uptake assay. Particulars: read-out: TC50; call rule not given here.
Data set [4] in a line: Selectivity index, ratio of TC50 for human HepG2(2.2.15) cells to IC50 for Hepatitis B virus DNA replication. Format: toxicity.
Data set [5] concerns Hepatitis B virus. The data set can be described thus: Antiviral activity against HBV infected in HepG2(2.2.15) cells assessed as inhibition of viral early antigen secretion after 8 days by radio immunoassay. Format: functional, organism-based. To be noted: HepG2 2.2.15, 192 h. Summed up: as §1
The nature of data set [6]: Selectivity index, ratio of TC50 for human HepG2(2.2.15) cells to IC50 for Hepatitis B virus early antigen secretion. Format: toxicity.
Setting [7] is: Hepatitis B virus, HepG2 2.2.15, 192 h, read-out: IC50.

Converted amounts (≈) assume the structure as drawn.

As a reminder, the IC50 is the midpoint of a concentration-inhibition curve.

Regarding `Cc1nnsc1C(=O)N/C(C(=O)N1CCOCC1)=C(\Br)c1snnc1C`, the IC50 result in the data set with Hepatitis B virus [1] (hepg2 2.2.15) and with Hepatitis B virus [2] was “Not Active” in each case. Also, in data set [3], the CC50 at 216 h came to 47.7 µg/mL (≈ 104 µM).

Turning to `Cc1nnsc1C(=O)N/C(C(=O)N1CCCCC1)=C(\Br)c1ccccc1`, the IC50 result in the data set on Hepatitis B virus [1] (hepg2 2.2.15) and in the data set with Hepatitis B virus [2] was “Not Active” throughout. In addition, the CC50 at 216 h in data set [3] came to 111 µg/mL (≈ 255 µM).

For `Cc1nnsc1C(=O)N/C(C(=O)N1CCCCC1)=C(\Br)c1ccccc1Cl`, the half-maximal inhibitory concentration (IC50) in the data set with Hepatitis B virus [1] (setting [7]) was 10.4 µg/mL (≈ 22.1 µM); with Hepatitis B virus [2], “Not Active”. In addition, the CC50 at 216 h in data set [3] was determined as 86.2 µg/mL (≈ 184 µM). Further, the selectivity ratio in data set [4] amounted to 8.29.

On to `Cc1nnsc1C(=O)N/C(C(=O)N1CCCCC1)=C(\Br)c1ccc(Cl)cc1`, for which the IC50 in the data set with Hepatitis B virus [1] (setting [7]) was 3.59 µg/mL (≈ 7.64 µM); with Hepatitis B virus [2], “Not Active”. Also, the CC50 at 216 h in data set [3] is 17.8 µg/mL (≈ 37.9 µM). Further, the selectivity ratio in data set [4] came out at 4.96.

Consider `Cc1nnsc1C(=O)N/C(C(=O)N1CCCCC1)=C(\Cl)c1ccccc1`, for which the results for the IC50 result in the data set on Hepatitis B virus [1] (hepg2 2.2.15), in the data set with Hepatitis B virus [5] and with Hepatitis B virus [2] were “Not Active”, 12.3 µg/mL (≈ 31.4 µM) and “Not Active”, respectively. Also, the CC50 at 216 h in data set [3] came to 64.2 µg/mL (≈ 164 µM). The selectivity ratio in data set [6] was determined as 5.23.

Regarding `Cc1nnsc1/C(Br)=C(/NC(=O)c1ccccc1)C(=O)N1CCCCC1`, the IC50 is 9 µg/mL (≈ 20.7 µM) in the data set on Hepatitis B virus [1] (setting [7]) and “Not Active” in the data set on Hepatitis B virus [2]. In data set [3], the CC50 at 216 h was 192 µg/mL (≈ 442 µM). For the same compound, the selectivity ratio in data set [4] stood at 21.4.

On to `Cc1nnsc1/C(Br)=C(/NC(=O)c1ccccc1)C(=O)N1CCOCC1`, for which the half-inhibitory concentration (IC50) in the data set with Hepatitis B virus [1] (setting [7]) is 30.5 µg/mL (≈ 69.8 µM); in the data set with Hepatitis B virus [2], “Not Active”. In data set [3], the CC50 at 216 h is 333 µg/mL (≈ 762 µM). The selectivity ratio in data set [4] came out at 10.9.

As to `CCN(CC)C(=O)/C(NC(=O)c1ccccc1)=C(/Br)c1snnc1C`, the IC50 result in the data set with Hepatitis B virus [1] (hepg2 2.2.15) and in the data set on Hepatitis B virus [2] was “Not Active” throughout. The CC50 at 216 h in data set [3] is 86.2 µg/mL (≈ 204 µM).

Regarding `Cc1nnsc1/C(Cl)=C(/NC(=O)c1ccccc1)C(=O)N1CCOCC1`, the IC50 entry in the data set on Hepatitis B virus [1] (hepg2 2.2.15) and in the data set on Hepatitis B virus [2] was “Not Active” each time. The CC50 at 216 h in data set [3] stood at 577 µg/mL (≈ 1470 µM).

Take `Cc1nnsc1/C=C(/NC(=O)c1ccccc1)C(=O)N1CCCCC1`: the IC50 result in the data set with Hepatitis B virus [1] (hepg2 2.2.15) and with Hepatitis B virus [2] was “Not Active” throughout. Besides, in data set [3], the CC50 at 216 h came to 231 µg/mL (≈ 648 µM).

On to `Nc1ccn([C@@H]2CS[C@H](CO)O2)c(=O)n1` [LAMIVUDINE], for which the figures for the IC50 in the data set with Hepatitis B virus [1] (setting [7]) and in the data set on Hepatitis B virus [2] were 14.8 µg/mL (≈ 64.6 µM) and “Not Active”, respectively. In data set [3], the CC50 at 216 h is 962 µg/mL (≈ 4190 µM). For the same compound, the selectivity ratio in data set [4] was determined as 65.

(Values after ChEMBL document CHEMBL1157863, “Synthesis and antiviral activity of new acrylamide derivatives containing 1,2,3-thiadiazole as inhibitors of hepatitis B virus replication” (Eur J Med Chem, 2010).)
